From ChEMBL document CHEMBL4190389, “Synthesis and activity of di- or trisubstituted N-(phenoxyalkyl)- or N-{2-[2-(phenoxy)ethoxy]ethyl}piperazine derivatives on the central nervous system” (Bioorg Med Chem Lett, 2018)
pEC50, pIC50, pKi: −log10 of the molar value. The source made the active and inactive calls. No cut-off for these calls is given here.

Columns and labels:
[1] = target: T1, 5-hydroxytryptamine receptor 2A (Homo sapiens, UniProt P28223); assay: Agonist activity at human 5-HT2A receptor expressed in CHO-K1 cells co-expressing Galpha16 assessed as increase in calcium mobilization measured for 30 secs by aequorin-derived luminescence assay; assay type: functional, cell-based
[2] = target: T2, 5-hydroxytryptamine receptor 1A (Homo sapiens, UniProt P08908); assay: Displacement of [3H]8-OH-DPAT from recombinant human 5-HT1A receptor expressed in HEK293 cell membranes after 60 mins by liquid scintillation counting method
T2 sequence (P08908 whole entry): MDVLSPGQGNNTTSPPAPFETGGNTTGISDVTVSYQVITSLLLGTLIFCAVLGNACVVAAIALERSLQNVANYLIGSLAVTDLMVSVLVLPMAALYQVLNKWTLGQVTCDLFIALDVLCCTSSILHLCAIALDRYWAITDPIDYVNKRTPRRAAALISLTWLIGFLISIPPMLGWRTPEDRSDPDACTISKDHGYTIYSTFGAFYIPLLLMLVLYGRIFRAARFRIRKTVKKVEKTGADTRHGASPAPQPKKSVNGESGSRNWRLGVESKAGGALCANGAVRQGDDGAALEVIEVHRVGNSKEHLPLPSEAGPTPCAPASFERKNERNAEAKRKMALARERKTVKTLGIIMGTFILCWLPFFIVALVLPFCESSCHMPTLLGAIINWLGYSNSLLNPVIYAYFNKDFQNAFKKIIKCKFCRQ

[3] = target: T1, 5-hydroxytryptamine receptor 2A; assay: biochemical; assay type: cell-based, HEK293
[4] = target: 5-hydroxytryptamine receptor 6 (Homo sapiens, UniProt P50406); assay: Displacement of [3H]LSD from recombinant human 5-HT6 receptor expressed in CHO cells cell membranes after 60 mins by liquid scintillation counting method
[5] = target: T3, 5-hydroxytryptamine receptor 7 (Homo sapiens, UniProt P34969); assay: biochemical; assay type: cell-based, CHO
D(2) dopamine receptor [6] = target: T4, D(2) dopamine receptor (Homo sapiens, UniProt P14416); assay: Displacement of [3H]methylspiperonee from recombinant human D2 receptor expressed in HEK293 cells cell membranes after 60 mins by liquid scintillation counting method
[7] = target: T5, Alpha-1A adrenergic receptor (Homo sapiens, UniProt P35348); assay: Displacement of [3H]prazosin from recombinant human alpha1 adrenoceptor expressed in CHO cell membranes after 30 mins by liquid scintillation counting method
T5 sequence (P35348 whole entry): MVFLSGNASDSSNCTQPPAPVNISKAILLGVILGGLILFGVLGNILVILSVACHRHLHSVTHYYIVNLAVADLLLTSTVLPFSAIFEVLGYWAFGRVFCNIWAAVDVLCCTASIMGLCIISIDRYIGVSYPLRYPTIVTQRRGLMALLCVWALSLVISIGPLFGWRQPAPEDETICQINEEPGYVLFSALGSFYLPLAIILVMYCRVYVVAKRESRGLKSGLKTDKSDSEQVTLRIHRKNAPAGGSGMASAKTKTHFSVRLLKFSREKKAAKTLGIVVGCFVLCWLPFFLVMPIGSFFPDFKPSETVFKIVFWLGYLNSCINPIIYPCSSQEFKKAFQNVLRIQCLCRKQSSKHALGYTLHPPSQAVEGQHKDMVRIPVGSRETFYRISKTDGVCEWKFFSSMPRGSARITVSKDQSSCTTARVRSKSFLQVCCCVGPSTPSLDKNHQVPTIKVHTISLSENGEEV

[8] = target: T6, 5-hydroxytryptamine receptor 1A (Homo sapiens) (UniProt P08908); assay: Agonist activity at human 5-HT1A receptor expressed in CHO-K1 cells co-expressing Galpha16 assessed as increase in calcium mobilization measured for 30 secs by aequorin-derived luminescence assay relative to serotonin; assay type: functional, cell-based
T6 sequence (whole entry): T2 sequence (P08908 whole entry)

[9] = target: T6, 5-hydroxytryptamine receptor 1A (Homo sapiens); assay: Antagonist activity at human 5-HT1A receptor expressed in CHO-K1 cells co-expressing Galpha16 assessed as decrease in serotonin-induced calcium mobilization preincubated for 25 mins followed by serotonin challenge measured for 30 secs by aequorin-derived luminescence assay relative to control; assay type: functional, cell-based
[10] = target: T6, 5-hydroxytryptamine receptor 1A (Homo sapiens); assay: (§1) Antagonist activity at human 5-HT1A receptor expressed in CHO-K1 cells co-expressing Galpha16 assessed as decrease in serotonin calcium mobilization preincubated for 25 mins followed by serotonin challenge measured for 30 secs by aequorin-derived luminescence assay; assay type: functional, cell-based
[11] = target: T2, 5-hydroxytryptamine receptor 1A; assay: as §1; assay type: functional, cell-based
[12] = target: T1, 5-hydroxytryptamine receptor 2A; assay: Antagonist activity at human 5-HT2A receptor expressed in CHO-K1 cells co-expressing Galpha16 assessed as decrease in serotonin calcium mobilization preincubated for 30 mins followed by serotonin challenge measured for 30 secs by aequorin-derived luminescence assay; assay type: functional, cell-based
[13] = target: T3, 5-hydroxytryptamine receptor 7; assay: Agonist activity at human 5-HT7 receptor expressed in CHO-K1 cells assessed as increase in serotonin-induced cAMP level after 1 hr by TR-FRET assay relative to serotonin; assay type: functional, cell-based
[14] = target: T3, 5-hydroxytryptamine receptor 7; assay: Antagonist activity at human 5-HT7 receptor expressed in CHO-K1 cells assessed as decrease in serotonin-induced cAMP level after 1 hr by TR-FRET assay relative to control; assay type: functional, cell-based
[15] = target: T3, 5-hydroxytryptamine receptor 7; assay: Antagonist activity at human 5-HT7 receptor expressed in CHO-K1 cells assessed as decrease in serotonin-induced cAMP level after 1 hr by TR-FRET assay; assay type: functional, cell-based
D(2) dopamine receptor [16] = target: T4, D(2) dopamine receptor; assay: Agonist activity at human D2 receptor expressed in CHO-K1 cells co-expressing Galphaqi5 assessed as increase apomorphine-induced calcium mobilization measured for 30 secs by aequorin-derived luminescence assay relative to apomorphine; assay type: functional, cell-based
D(2) dopamine receptor [17] = target: T4, D(2) dopamine receptor; assay: Antagonist activity at human D2 receptor expressed in CHO-K1 cells co-expressing Galphaqi5 assessed as decrease in apomorphine-induced calcium mobilization preincubated for 30 mins followed by apomorphine challenge measured for 30 secs by aequorin-derived luminescence assay; assay type: functional, cell-based
Mus musculus [18] = assay: Antidepressant-like activity in Albino Swiss CD-1 mouse assessed as immobility time at 5 mg/kg, ip administered 30 mins prior to test measured for last 4 mins of 6 mins observation by forced swim test (reference value: 153.9 to 201.9 secs); assay type: functional
Mus musculus [19] = assay: Antidepressant-like activity in Albino Swiss CD-1 mouse assessed as immobility time at 10 mg/kg, ip administered 30 mins prior to test measured for last 4 mins of 6 mins observation by forced swim test (reference value: 153.9 to 201.9 secs); assay type: functional
Mus musculus [20] = assay: Antidepressant-like activity in Albino Swiss CD-1 mouse assessed as immobility time at 20 mg/kg, ip administered 30 mins prior to test measured for last 4 mins of 6 mins observation by forced swim test (reference value: 153.9 to 201.9 secs); assay type: functional
Mus musculus [21] = assay: Anxiolytic-like activity in Albino Swiss CD-1 mouse assessed as increase in number of punished crossings at 2.5 mg/kg, ip administered for 30 mins prior to test measured for 1 min by four-plate test; assay type: functional, organism-based
Procedure, shortened: (§2)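 Four-plate test in mice, i.p., 30 min before test; vehicle 0.9% NaCl; doses 1.25–10 mg/kg; number of punished crossings counted; mean ± SEM, n = 8–10 mice per group; ANOVA F statistics.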

Mus musculus [22] = assay: Anxiolytic-like activity in Albino Swiss CD-1 mouse assessed as increase in number of punished crossings at 5 mg/kg, ip administered for 30 mins prior to test measured for 1 min by four-plate test; assay type: functional, organism-based; procedure, shortened: as §2
Mus musculus [23] = assay: Toxicity in Albino Swiss CD-1 mouse assessed as death at 20 to 40 mg/kg, ip; assay type: organism-based; settings: in vivo
Procedure, shortened: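 Deaths counted in mice during maximal electroshock (MES) seizure testing after i.p. dosing, 6 mice per dose (3 or 1 at some top doses); recorded as number dead/number tested alongside protection and rotarod motor impairment (10 rpm); untreated control group included.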

Mus musculus [24] = assay: Anticonvulsant activity in ip dosed Albino Swiss CD-1 mouse assessed as dose required to protect against 50 Hz current-induced seizure; assay type: functional; settings: Swiss CD-1, ip
[25] = Neurotoxicity in ip dosed Albino Swiss CD-1 mouse assessed as minimum dose required to induce motor impairment treated 30 mins prior to test by rotarod test; assay type: toxicity, organism-based; settings: in vivo
[26] = Protection index, ratio of TD50 for motor impairment in ip dosed Swiss albino CD-1 mouse to ED50 for protection against 50 Hz current-induced seizures in ip dosed Swiss albino CD-1 mouse; assay type: toxicity, organism-based, Swiss CD-1; settings: in vivo, read-out: Ratio TD50/ED50
Mus musculus [27] = assay: Toxicity in Albino Swiss CD-1 mouse assessed as effect on locomotory activity at 1.25 to 5 mg/kg, ip administered for 30 mins prior to test measured for 1 min; assay type: organism-based; settings: in vivo

T1 sequence (P28223 whole entry): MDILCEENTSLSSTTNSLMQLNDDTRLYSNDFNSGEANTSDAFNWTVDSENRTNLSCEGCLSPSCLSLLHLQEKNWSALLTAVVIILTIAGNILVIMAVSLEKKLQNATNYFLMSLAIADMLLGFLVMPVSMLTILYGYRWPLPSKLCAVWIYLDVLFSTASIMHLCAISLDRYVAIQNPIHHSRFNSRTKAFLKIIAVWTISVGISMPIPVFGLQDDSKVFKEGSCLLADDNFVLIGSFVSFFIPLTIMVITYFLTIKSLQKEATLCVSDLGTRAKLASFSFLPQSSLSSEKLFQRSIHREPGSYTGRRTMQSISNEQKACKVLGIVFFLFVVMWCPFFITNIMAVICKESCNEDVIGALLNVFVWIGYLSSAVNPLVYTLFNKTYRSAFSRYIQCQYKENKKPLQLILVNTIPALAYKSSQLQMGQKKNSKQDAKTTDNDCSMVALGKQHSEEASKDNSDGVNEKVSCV
T4 sequence (P14416 whole entry): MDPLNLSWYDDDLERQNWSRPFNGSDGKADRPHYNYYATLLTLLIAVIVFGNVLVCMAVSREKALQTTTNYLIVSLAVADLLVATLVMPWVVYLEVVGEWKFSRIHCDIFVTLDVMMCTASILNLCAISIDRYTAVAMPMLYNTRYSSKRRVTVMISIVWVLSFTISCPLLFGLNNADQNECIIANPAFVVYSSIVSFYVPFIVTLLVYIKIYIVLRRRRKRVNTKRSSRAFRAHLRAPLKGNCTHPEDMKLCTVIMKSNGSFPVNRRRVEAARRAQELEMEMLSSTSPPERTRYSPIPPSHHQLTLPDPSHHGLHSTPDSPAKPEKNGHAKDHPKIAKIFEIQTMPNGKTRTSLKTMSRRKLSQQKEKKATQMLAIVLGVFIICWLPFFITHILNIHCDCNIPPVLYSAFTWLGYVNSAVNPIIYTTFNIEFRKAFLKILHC
T3 sequence (P34969 whole entry): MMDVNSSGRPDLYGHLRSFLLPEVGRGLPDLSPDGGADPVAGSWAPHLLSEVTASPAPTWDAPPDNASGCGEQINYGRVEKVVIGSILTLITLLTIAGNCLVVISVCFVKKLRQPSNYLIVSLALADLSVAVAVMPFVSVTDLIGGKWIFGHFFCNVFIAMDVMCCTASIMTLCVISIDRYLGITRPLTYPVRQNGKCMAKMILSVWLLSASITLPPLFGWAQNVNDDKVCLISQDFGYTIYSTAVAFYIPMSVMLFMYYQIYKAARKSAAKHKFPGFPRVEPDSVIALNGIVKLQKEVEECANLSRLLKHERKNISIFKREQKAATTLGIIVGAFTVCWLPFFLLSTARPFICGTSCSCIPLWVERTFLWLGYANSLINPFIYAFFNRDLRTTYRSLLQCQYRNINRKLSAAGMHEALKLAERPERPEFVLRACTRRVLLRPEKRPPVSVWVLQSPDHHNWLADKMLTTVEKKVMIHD
5-hydroxytryptamine receptor 6, sequence (P50406 whole entry): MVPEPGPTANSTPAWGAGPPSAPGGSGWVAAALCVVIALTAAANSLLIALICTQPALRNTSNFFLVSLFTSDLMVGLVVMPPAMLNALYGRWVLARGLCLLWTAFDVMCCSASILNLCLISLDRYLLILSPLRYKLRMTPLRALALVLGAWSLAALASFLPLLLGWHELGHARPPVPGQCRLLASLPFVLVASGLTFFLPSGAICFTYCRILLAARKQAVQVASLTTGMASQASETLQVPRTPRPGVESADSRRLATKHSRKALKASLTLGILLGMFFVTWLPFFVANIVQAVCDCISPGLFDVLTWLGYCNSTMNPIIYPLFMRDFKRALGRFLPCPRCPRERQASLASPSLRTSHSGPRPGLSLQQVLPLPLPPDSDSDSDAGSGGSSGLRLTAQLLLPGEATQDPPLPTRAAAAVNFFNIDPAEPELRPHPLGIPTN

Q: With `CC(N)Cc1c[nH]c2ccc(O)cc12` (centres undefined) as the molecule, how does the pEC50 [1] read?
A: The pEC50 was 8.70.

Q: With `COc1ccccc1N1CCN(CCOCCOc2c(C)cc(C)cc2C)CC1.Cl.Cl` as the molecule, how does the pKi [2] read?
A: The pKi was 8.30.

Q: What about the pKi [3] of the same molecule?
A: Its pKi is 6.61.

Q: What about the pKi [4] of the same molecule?
A: The pKi was 5.61.

Q: And the pKi [5]?
A: The pKi was 7.15.

Q: What about the pKi (D(2) dopamine receptor [6]) of the same molecule?
A: Its pKi is 6.72.

Q: What about the pKi [7] of the same molecule?
A: Its pKi is 7.82.

Q: And the Emax [8]?
A: Its Emax is 3%.

Q: And the Emax [9]?
A: The Emax was 20%.

Q: And the Kb [10]?
A: The Kb was 13.9 nM.

Q: And the pIC50 [11]?
A: The pIC50 was 7.25.

Q: What about the pIC50 [12] of the same molecule?
A: Its pIC50 is 4.74.

Q: And the Emax [13]?
A: Its Emax is 11%.

Q: And the Emax [14]?
A: The Emax was 3%.

Q: What about the pIC50 [15] of the same molecule?
A: Its pIC50 is 5.74.

Q: What about the Kb [15] of the same molecule?
A: The Kb was 783 nM.

Q: And the Emax (D(2) dopamine receptor [16])?
A: The Emax was 1%.

Q: And the pIC50 (D(2) dopamine receptor [17])?
A: Its pIC50 is 7.09.

Q: What about the Kb (D(2) dopamine receptor [17]) of the same molecule?
A: Its Kb is 24.4 nM.

Q: What about the Time (Mus musculus [18]) of the same molecule?
A: Its Time is 138.5 s.

Q: And the Time (Mus musculus [19])?
A: Its Time is 131.3 s.

Q: What about the Time (Mus musculus [20]) of the same molecule?
A: The Time was 150.6 s.

Q: And the Activity (Mus musculus [21])?
A: The Activity was “Active”.

Q: What about the Activity (Mus musculus [22]) of the same molecule?
A: The Activity was “Active”.

Q: What about the Activity (Mus musculus [23]) of the same molecule?
A: Its Activity is “Non-Toxic”.

Q: What about the ED50 (Mus musculus [24]) of the same molecule?
A: The ED50 was 26.3 mg/kg.

Q: And the TD50 at 0.5 h [25]?
A: Its TD50 at 0.5 h is 31.5 mg/kg.

Q: And the selectivity ratio [26]?
A: Its selectivity ratio is 1.19.

Q: And the Activity (Mus musculus [27])?
A: Its Activity is “Non-Toxic”.
